Source: ChEMBL document CHEMBL4359838, “Glucopyranosylidene-spiro-imidazolinones, a New Ring System: Synthesis and Evaluation as Glycogen Phosphorylase Inhibitors by Enzyme Kinetics and X-ray Crystallography” (J Med Chem, 2019)
Active and inactive are the calls of the source. The calls are words filed in the database; no cut-off is given here.

Columns and labels:
[1] = Inhibition of rabbit muscle Glycogen phosphorylase b using glucose-1-phosphate as substrate in presence of AMP; set-up: species or system Oryctolagus cuniculus
Method in brief: (§1)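 Rabbit muscle GPb (3 μg/mL) was assayed at 30 °C for glycogen synthesis in 30 mM imidazole/HCl pH 6.8 with 60 mM KCl, 0.6 mM EDTA, 0.6 mM DTT, 0.2% w/v glycogen and 1 mM AMP. Glc-1-P was varied (2, 3, 4, 6, 10 mM) at several inhibitor concentrations. Pi release gave initial rates; Ki came from Km(app) versus [inhibitor] by nonlinear regression.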

Homo sapiens [2] = species on record: Homo sapiens; test: Competitive inhibition of human liver Glycogen phosphorylase a up to 180 uM using glucose-1-phosphate as substrate by Lineweaver-Burk plot analysis
Method in brief: (§2)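 Human liver GPa (1 μg/mL) assayed at 30 °C toward glycogen synthesis in 30 mM imidazole/HCl pH 6.8 with 60 mM KCl, 0.6 mM EDTA, 0.6 mM DTT, 0.2% w/v glycogen and no AMP. Glc-1-P was varied at 1, 2, 3, 4 and 6 mM against several inhibitor levels. Released Pi was read; Ki came from Km(app) versus [inhibitor] by weighted nonlinear regression.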

[3] = Inhibition of rabbit muscle Glycogen phosphorylase a using glucose-1-phosphate as substrate; set-up: species or system Oryctolagus cuniculus
Method in brief: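 Rabbit muscle GPa (3 μg/mL) was run at 30 °C in the glycogen-synthesis direction in 30 mM imidazole/HCl pH 6.8 containing 60 mM KCl, 0.6 mM EDTA, 0.6 mM DTT and 0.2% w/v glycogen, without AMP. Glc-1-P was 2, 3, 4, 6 and 10 mM with varied inhibitor. Inorganic phosphate release was measured; Ki came from the Km(app) versus [inhibitor] fit.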

[4] = Inhibition of human liver Glycogen phosphorylase a using glucose-1-phosphate as substrate; method in brief: as §2
[5] = Inhibition of rabbit muscle Glycogen phosphorylase b using alpha-D-glucose-1-phosphate as substrate in presence of AMP by dixon plot analysis; set-up: species or system Oryctolagus cuniculus; method in brief: as §1
Oryctolagus cuniculus = species on record: Oryctolagus cuniculus; test: Inhibition of rabbit muscle Glycogen phosphorylase b at 625 uM using glucose-1-phosphate as substrate in presence of AMP relative to control
Homo sapiens [6] = species on record: Homo sapiens; test: Competitive inhibition of human liver Glycogen phosphorylase a up to 35 uM using glucose-1-phosphate as substrate by Lineweaver-Burk plot analysis; method in brief: as §2
Homo sapiens [7] = species on record: Homo sapiens; test: Competitive inhibition of human liver Glycogen phosphorylase a up to 650 uM using glucose-1-phosphate as substrate by Lineweaver-Burk plot analysis; method in brief: as §2
Homo sapiens [8] = species on record: Homo sapiens; test: Competitive inhibition of human liver Glycogen phosphorylase a up to 1000 uM using glucose-1-phosphate as substrate by Lineweaver-Burk plot analysis
Homo sapiens [9] = species on record: Homo sapiens; test: Competitive inhibition of human liver Glycogen phosphorylase a up to 3 uM using glucose-1-phosphate as substrate by Lineweaver-Burk plot analysis; method in brief: as §2
[10] = Inhibition of Glycogen phosphorylase in human HepG2 cells incubated for 2 hrs; type: cell-based
Method in brief: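 HepG2 cells were precultured in 25 mmol/L glucose with 10 nM insulin to load glycogen. They were then shifted to 5 mmol/L glucose with inhibitor at 80–516 μM for 2 h to drive glycogenolysis. GP activity was read spectrophotometrically in the whole homogenate, and IC50 was derived from the concentration series.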

HepG2 = test: Cytotoxicity against human HepG2 cells at 80 to 516 uM incubated for 2 hrs; type: cell-based; conditions: hepg2, 2 h
Homo sapiens [11] = species on record: Homo sapiens; test: Competitive inhibition of human liver Glycogen phosphorylase a up to 10 uM using glucose-1-phosphate as substrate by Lineweaver-Burk plot analysis; method in brief: as §2

Row | Structure (SMILES) | Ki [1] [µM] | Ki [3] [µM] | Ki [4] [µM] | inhibition (Oryctolagus cuniculus) | further results
1 | O=C1N=C(c2ccccc2)N[C@]12O[C@H](CO)[C@@H](O)[C@H](O)[C@H]2O | 136 | 34.2 | 96.7 | – | inhibition (Homo sapiens [2]): Active
2 | OC[C@H]1O[C@]2(ON=C(c3ccccc3)S2)[C@H](O)[C@@H](O)[C@@H]1O | – | – | – | – | Ki [5]: 26 µM
3 | O=C1N=C(c2ccc(C(F)(F)F)cc2)N[C@@]12O[C@H](CO)[C@@H](O)[C@H](O)[C@H]2O | – | – | – | inactive | –
4 | O=C1N=C(c2cccc3ccccc23)N[C@@]12O[C@H](CO)[C@@H](O)[C@H](O)[C@H]2O | 13 | 6.6 | 22.2 | – | inhibition (Homo sapiens [6]): Active
5 | O=C1NC(=O)[C@]2(N1)O[C@H](CO)[C@@H](O)[C@H](O)[C@H]2O | 105 to 320 | – | – | – | –
6 | O=C1N=C(c2ccc3ccccc3c2)N[C@]12O[C@H](CO)[C@@H](O)[C@H](O)[C@H]2O | – | 212 | 371 | 25% | inhibition (Homo sapiens [7]): Active
7 | O=C1N=C(c2cccc3ccccc23)N[C@]12O[C@H](CO)[C@@H](O)[C@H](O)[C@H]2O | – | 653 | 1170 | inactive | inhibition (Homo sapiens [8]): Active
8 | O=C1N=C(c2ccc(C(F)(F)F)cc2)N[C@]12O[C@H](CO)[C@@H](O)[C@H](O)[C@H]2O | – | – | – | inactive | –
9 | O=C1N=C(c2ccc3ccccc3c2)N[C@@]12O[C@H](CO)[C@@H](O)[C@H](O)[C@H]2O | 2.11 | 1.13 | 1.72 | – | inhibition (Homo sapiens [9]): Active; IC50 [10]: 177 µM; Activity (HepG2): Non-Toxic
10 | O=C1NC(=S)N[C@@]12O[C@H](CO)[C@@H](O)[C@H](O)[C@H]2O | 5.1 | – | – | – | –
11 | O=C1NC(=O)[C@@]2(N1)O[C@H](CO)[C@@H](O)[C@H](O)[C@H]2O | 3.1 | – | – | – | –
12 | O=C1N=C(c2ccccc2)N[C@@]12O[C@H](CO)[C@@H](O)[C@H](O)[C@H]2O | 9 | 4.5 | 8.4 | – | inhibition (Homo sapiens [11]): Active
